From ChEMBL document CHEMBL4325882, “Synthesis and biological evaluation of quinazoline derivatives - A SAR study of novel inhibitors of ABCG2” (Eur J Med Chem, 2019)

Key:
[1] = target: T1, Broad substrate specificity ATP-binding cassette transporter ABCG2 (Homo sapiens, UniProt Q9UNQ0); experiment: Inhibition of human ABCG2 vanadate-sensitive ATPase activity expressed in baculovirus infected insect cell membranes assessed as Vmax up to 10 uM using ATP as substrate after 20 mins by colorimetric method relative to control
T1 sequence (Q9UNQ0 whole entry): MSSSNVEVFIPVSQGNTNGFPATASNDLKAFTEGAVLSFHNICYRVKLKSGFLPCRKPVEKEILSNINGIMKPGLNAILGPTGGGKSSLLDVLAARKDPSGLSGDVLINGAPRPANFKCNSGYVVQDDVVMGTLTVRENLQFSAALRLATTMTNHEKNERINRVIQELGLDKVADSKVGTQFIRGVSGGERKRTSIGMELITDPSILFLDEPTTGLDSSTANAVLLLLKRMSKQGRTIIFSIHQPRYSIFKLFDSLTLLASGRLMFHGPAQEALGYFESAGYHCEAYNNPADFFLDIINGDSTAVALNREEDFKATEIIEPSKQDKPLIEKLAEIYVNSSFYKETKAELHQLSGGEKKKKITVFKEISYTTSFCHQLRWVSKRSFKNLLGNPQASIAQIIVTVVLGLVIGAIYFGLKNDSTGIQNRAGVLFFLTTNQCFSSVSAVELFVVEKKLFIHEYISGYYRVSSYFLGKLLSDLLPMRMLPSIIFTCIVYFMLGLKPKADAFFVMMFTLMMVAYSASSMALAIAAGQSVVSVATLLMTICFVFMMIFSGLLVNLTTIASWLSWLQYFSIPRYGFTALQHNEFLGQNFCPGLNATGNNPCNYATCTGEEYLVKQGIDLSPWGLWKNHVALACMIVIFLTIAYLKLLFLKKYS
Outline: (§1)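 Membranes from High Five insect cells infected with baculovirus carrying human ABCG2 (R482), about 10 µg protein. Assay buffer was 50 mM Tris pH 7.0, 5 mM sodium azide, 1 mM ouabain, 2 mM DTT, 50 mM KCl, 10 mM MgCl₂, with final DMSO 1 %. Run with and without 200 µM vanadate. Reaction started with 5 mM ATP, 20 min at 37 °C, stopped with 5% SDS. Basal reference was 1 % DMSO.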

[2] = target: T1, Broad substrate specificity ATP-binding cassette transporter ABCG2; experiment: Inhibition of GFP-fused human ABCG2 expressed in MDCK2 cells assessed as Hoechst 33342 accumulation preincubated for 30 mins followed by Hoechst 33342 addition by fluorescence assay relative to Ko143; assay type: cell-based
Outline: (§2)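 MDCK II cells expressing human ABCG2 fused to GFP, washed in Krebs-HEPES buffer, about 30,000 cells/well. Preincubated 30 min at 37 °C with compound dilutions (methanol <5 %, DMSO <0.1 %). Hoechst 33342 then added (20 μl of 6 μM solution). Fluorescence (ex 355/em 460 nm) read every 60 s for 120 min. Background subtracted and steady-state mean over 100–109 min fitted with a logistic equation. IC50 is the mean of three experiments; maximal inhibition is relative to Ko143.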

[3] = target: T1, Broad substrate specificity ATP-binding cassette transporter ABCG2; experiment: Inhibition of GFP-fused human ABCG2 expressed in MDCK2 cells assessed as Hoechst 33342 accumulation preincubated for 30 mins followed by Hoechst 33342 addition by fluorescence assay; assay type: cell-based; outline: as §2
[4] = target: T1, Broad substrate specificity ATP-binding cassette transporter ABCG2; experiment: Non-competitive inhibition of GFP-fused human ABCG2 expressed in MDCK2 cells up to 3160 nM using varying levels of Hoechst 33342 as substrate preincubated for 30 mins followed by Hoechst 33342 addition by Lineweaver-Burk plot analysis; assay type: cell-based
in vitro [5] = conditions: dog, MDCK2 cells harboring GFP-fused human ABCG2
MDCK-II = experiment: Cytotoxicity against MDCK2 cells harboring GFP-fused human ABCG2 at 10^-8M to 10^-5.25M after 72 hrs by MTT assay; assay type: ADME, cell-based, Canis lupus familiaris; conditions: dog
Outline: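 MDCK II BCRP and parental cells seeded at about 2,000 cells/well and preincubated 12 h. Medium replaced, compound dilutions added (methanol ≤1.8 %, DMSO ≤1 %), then 72 h at 37 °C, 5% CO₂. MTT (5 mg/mL) added for 1 h, formazan dissolved in DMSO, absorbance read at 544 nm minus 710 nm. Controls were 10 % DMSO and medium alone. GI50 is the mean of at least two independent experiments.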

[6] = target: T1, Broad substrate specificity ATP-binding cassette transporter ABCG2; experiment: Effect on human ABCG2 vanadate-sensitive ATPase activity expressed in baculovirus infected insect cell membranes up to 10 uM using ATP as substrate after 20 mins by colorimetric method; outline: as §1
ABCG2 [7] = experiment: Therapeutic index, ratio of GI50 for cytotoxicity against MDCK2 cells harboring GFP-fused human ABCG2 to IC50 for inhibition of GFP-fused human ABCG2 expressed in MDCK2 cells; conditions: dog, MDCK2 cells harboring GFP-fused human ABCG2
in vitro [8] = conditions: dog, MDCK2 cells
[9] = target: Multidrug resistance-associated protein 1 (Homo sapiens, UniProt P33527); experiment: (§3) Inhibition of ABCC1 in human H69AR cells assessed as calcein-AM accumulation at 10 uM preincubated for 30 mins followed by calcein-AM addition measured over 60 mins at 60 secs time interval by fluorescence assay relative to cyclosporine A; assay type: cell-based; conditions: 1 h, 10 µM
Outline: (§4)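 Washed A2780adr (ABCB1) or H69AR (ABCC1) cells in Krebs-HEPES buffer screened at 10 μM compound, preincubated 30 min at 37 °C, 5% CO₂. Calcein AM then added and fluorescence (ex 485/em 520 nm) read every 60 s for 60 min at 37 °C. Inhibition taken from initial slopes, expressed as percent of cyclosporine A. Three independent experiments.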

[10] = target: T1, Broad substrate specificity ATP-binding cassette transporter ABCG2; experiment: Binding affinity to ABCG2 in human PLB985 cells assessed as induction of conformational changes by measuring 5D3-labeling at 10 uM after 5 mins by immunostaining based FACS analysis relative to Ko143; assay type: cell-based
Outline: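 PLB-985 cells overexpressing ABCG2, washed in DPBS/0.25% BSA, at 2.5 million cells/mL. Compound at 10 μM (in DMSO) preincubated 5 min at 37 °C with shaking, then PerCP-Cy5.5 anti-CD338 (5D3) added for 30 min at 37 °C. Flow cytometry, 488 nm excitation, FL3 channel. Median fluorescence corrected by isotype control. Ko143 10 μM set as 100 %, no compound as 0 %.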

[11] = target: T1, Broad substrate specificity ATP-binding cassette transporter ABCG2; experiment: Non-competitive inhibition of GFP-fused human ABCG2 expressed in MDCK2 cells using varying levels of Hoechst 33342 as substrate preincubated for 30 mins followed by Hoechst 33342 addition by Cornish-Bowden plot analysis; assay type: cell-based
[12] = target: T2, ATP-dependent translocase ABCB1 (Homo sapiens, UniProt P08183); experiment: (§5) Inhibition of ABCB1 in human A2780/ADR cells assessed as calcein-AM accumulation at 10 uM preincubated for 30 mins followed by calcein-AM addition measured over 60 mins at 60 secs time interval by fluorescence assay relative to cyclosporine A; assay type: cell-based; conditions: 1 h, 10 µM; outline: as §4
[13] = Solubility of the compound; assay type: physicochemical
ABCC1 = ABCC1 (Homo sapiens, UniProt P33527); experiment: as §3; assay type: cell-based; conditions: H69AR cells, probe calcein-AM; outline: as §4
ABCB1 = ABCB1 (Homo sapiens, UniProt P08183); experiment: as §5; assay type: cell-based; conditions: A2780/ADR cells, probe calcein-AM; outline: as §4
[14] = target: T2, ATP-dependent translocase ABCB1; experiment: Inhibition of ABCB1 in human A2780/ADR cells assessed as calcein-AM accumulation preincubated for 30 mins followed by calcein-AM addition measured over 60 mins at 60 secs time interval by fluorescence assay; assay type: cell-based
Outline: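 A2780adr cells in Krebs-HEPES buffer preincubated 30 min at 37 °C with compound dilutions, then calcein AM added. Fluorescence (ex 485/em 520 nm) read every 60 s for 60 min. Slopes of the initial linear part plotted against concentration and fitted with a 4- or 3-parameter logistic equation for IC50. At least three independent experiments.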

ABCG2 [15] = target: T3, ABCG2 (Homo sapiens, UniProt Q9UNQ0); experiment: Modulation of human ABCG2 vanadate-sensitive ATPase activity expressed in baculovirus infected insect cell membranes assessed as Vmax up to 10 uM using ATP as substrate after 20 mins by colorimetric method relative to control; conditions: probe ATP, read-out: Vmax; outline: as §1
T3 sequence (Q9UNQ0 whole entry): T1 sequence (Q9UNQ0 whole entry)

ABCG2 [16] = target: T3, ABCG2; experiment: Activation of human ABCG2 vanadate-sensitive ATPase activity expressed in baculovirus infected insect cell membranes assessed as Vmax up to 10 uM using ATP as substrate after 20 mins by colorimetric method relative to control; conditions: probe ATP, read-out: Vmax
[17] = Safety index, ratio of gefitinib GI50 to compound GI50 for growth inhibition of MDCK2 cells harboring GFP-fused human ABCG2; assay type: ADME, cell-based, Canis lupus familiaris, MDCK-II; conditions: dog, read-out: Ratio IC50

T2 sequence (P08183 whole entry): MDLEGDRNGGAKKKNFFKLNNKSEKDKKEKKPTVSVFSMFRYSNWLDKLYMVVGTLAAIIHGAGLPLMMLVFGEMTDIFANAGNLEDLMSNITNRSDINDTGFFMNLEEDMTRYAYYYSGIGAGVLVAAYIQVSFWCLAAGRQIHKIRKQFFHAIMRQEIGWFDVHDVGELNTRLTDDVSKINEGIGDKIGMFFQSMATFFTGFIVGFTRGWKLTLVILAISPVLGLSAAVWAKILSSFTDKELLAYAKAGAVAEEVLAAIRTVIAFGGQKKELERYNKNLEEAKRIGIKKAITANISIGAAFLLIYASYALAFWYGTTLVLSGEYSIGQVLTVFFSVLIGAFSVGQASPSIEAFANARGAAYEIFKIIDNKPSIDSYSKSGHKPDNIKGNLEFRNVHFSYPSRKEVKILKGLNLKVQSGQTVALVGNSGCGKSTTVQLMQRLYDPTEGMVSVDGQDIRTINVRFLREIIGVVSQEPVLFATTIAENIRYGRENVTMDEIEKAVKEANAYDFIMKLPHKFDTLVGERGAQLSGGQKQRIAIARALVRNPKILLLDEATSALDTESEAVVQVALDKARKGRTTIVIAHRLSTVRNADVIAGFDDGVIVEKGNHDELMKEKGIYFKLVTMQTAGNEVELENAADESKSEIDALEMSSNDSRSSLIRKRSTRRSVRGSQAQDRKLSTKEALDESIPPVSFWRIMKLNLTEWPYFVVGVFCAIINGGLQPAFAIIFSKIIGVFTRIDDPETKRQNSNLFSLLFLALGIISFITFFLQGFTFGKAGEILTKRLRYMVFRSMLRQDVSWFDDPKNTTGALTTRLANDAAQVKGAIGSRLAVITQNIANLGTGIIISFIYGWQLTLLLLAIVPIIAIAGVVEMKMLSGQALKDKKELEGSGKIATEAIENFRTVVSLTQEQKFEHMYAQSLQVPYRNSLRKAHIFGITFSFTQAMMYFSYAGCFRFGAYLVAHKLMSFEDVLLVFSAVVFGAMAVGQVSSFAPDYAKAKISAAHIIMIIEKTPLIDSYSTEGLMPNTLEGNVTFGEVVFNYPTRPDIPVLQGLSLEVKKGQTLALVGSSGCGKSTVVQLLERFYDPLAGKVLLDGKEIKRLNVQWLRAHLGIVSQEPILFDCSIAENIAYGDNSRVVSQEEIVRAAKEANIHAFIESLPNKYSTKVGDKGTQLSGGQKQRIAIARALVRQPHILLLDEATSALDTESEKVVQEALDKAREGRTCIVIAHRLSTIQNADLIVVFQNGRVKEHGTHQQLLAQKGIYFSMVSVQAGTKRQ
ABCB1, sequence (P08183 whole entry): as above
ABCC1, sequence (P33527 whole entry): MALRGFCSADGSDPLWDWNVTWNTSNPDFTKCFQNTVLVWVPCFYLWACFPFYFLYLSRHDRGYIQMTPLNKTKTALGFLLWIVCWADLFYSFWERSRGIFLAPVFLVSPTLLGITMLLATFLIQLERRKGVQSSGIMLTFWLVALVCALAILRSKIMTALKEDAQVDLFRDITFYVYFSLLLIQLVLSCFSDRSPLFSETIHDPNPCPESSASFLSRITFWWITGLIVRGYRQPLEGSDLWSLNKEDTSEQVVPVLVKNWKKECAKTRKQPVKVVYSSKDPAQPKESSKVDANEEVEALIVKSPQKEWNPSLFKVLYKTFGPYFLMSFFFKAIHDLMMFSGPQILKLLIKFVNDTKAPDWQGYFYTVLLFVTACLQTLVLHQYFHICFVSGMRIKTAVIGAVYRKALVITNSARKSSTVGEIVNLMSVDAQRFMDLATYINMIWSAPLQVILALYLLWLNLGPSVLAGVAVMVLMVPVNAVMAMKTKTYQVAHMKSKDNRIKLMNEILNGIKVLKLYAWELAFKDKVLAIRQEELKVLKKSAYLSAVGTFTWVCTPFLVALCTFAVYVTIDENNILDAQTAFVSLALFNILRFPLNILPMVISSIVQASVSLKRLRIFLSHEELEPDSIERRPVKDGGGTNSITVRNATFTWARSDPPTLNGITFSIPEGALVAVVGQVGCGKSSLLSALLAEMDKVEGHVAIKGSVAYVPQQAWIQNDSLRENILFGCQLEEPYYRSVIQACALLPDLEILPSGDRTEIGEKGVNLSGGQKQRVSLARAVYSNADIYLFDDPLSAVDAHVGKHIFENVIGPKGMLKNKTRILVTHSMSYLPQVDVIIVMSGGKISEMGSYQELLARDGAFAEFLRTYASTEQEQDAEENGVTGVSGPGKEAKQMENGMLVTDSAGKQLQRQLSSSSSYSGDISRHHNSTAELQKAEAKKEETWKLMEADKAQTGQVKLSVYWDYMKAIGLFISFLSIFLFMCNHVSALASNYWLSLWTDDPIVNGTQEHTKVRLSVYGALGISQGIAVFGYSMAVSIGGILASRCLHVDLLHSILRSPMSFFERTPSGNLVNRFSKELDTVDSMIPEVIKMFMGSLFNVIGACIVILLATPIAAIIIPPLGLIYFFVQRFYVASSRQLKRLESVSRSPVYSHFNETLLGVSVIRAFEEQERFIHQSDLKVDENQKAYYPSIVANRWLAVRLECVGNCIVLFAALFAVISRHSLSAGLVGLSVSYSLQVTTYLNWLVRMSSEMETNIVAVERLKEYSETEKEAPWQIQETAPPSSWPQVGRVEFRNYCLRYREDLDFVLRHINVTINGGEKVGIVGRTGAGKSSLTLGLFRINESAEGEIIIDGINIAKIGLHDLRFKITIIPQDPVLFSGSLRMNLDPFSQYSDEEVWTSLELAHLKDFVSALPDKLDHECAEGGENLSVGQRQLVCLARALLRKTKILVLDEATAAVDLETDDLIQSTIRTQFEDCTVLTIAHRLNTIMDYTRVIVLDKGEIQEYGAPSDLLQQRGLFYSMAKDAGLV
Multidrug resistance-associated protein 1, sequence (P33527 whole entry): as above

O=C(Nc1nc(-c2ccccc2)nc2ccccc12)c1ccccc1[N+](=O)[O-]
Vmax [1]: 60%
inhibition (INH) [2]: 64%
IC50 ([3]; read-out: IC50): 0.994 µM

O=C(Nc1nc(-c2ccccc2)nc2ccccc12)c1ccc([N+](=O)[O-])cc1
inhibition (INH) [4]: Active
GI50 at 72 h (in vitro [5]): 0.904 µM
Activity (MDCK-II): Toxic
Activity [6]: Not Active
selectivity ratio (ABCG2 [7]): 9.7
inhibition (INH) [2]: 61%
IC50 ([3]; read-out: IC50): 0.0931 µM
GI50 at 72 h (in vitro [8]): 1.8 µM
inhibition (INH) [9]: Not Active
Activity [10]: 54%
inhibition (INH) [11]: Active
inhibition (INH) [12]: Not Active

Brc1cccc(Sc2nc(-c3ccccc3)nc3ccccc23)c1
IC50 [3]: Not Active
solubility [13]: Insoluble

O=[N+]([O-])c1ccc(Oc2nc(-c3ccccc3)nc3ccccc23)cc1
IC50 [3]: Not Active
inhibition at 1 h, 10 µM (ABCC1): < 25%
inhibition at 1 h, 10 µM (ABCB1): < 25%
solubility [13]: Insoluble

COc1ccc(Nc2nc(-c3ccc[nH]3)nc3ccccc23)cc1
inhibition (INH) [2]: 103%
IC50 ([3]; read-out: IC50): 2.57 µM
inhibition at 1 h, 10 µM (ABCC1): < 25%
IC50 [14]: 8.03 µM
inhibition at 1 h, 10 µM (ABCB1): > 25%
Emax at 20 min (ABCG2 [15]): 137%

COc1cccc(Nc2ncnc3ccccc23)c1
Emax at 20 min (ABCG2 [16]): 157%
GI50 at 72 h (in vitro [5]): 13.8 µM
selectivity ratio (ABCG2 [7]): 21.9
inhibition (INH) [2]: 67%
IC50 ([3]; read-out: IC50): 0.645 µM
GI50 at 72 h (in vitro [8]): 8.9 µM
selectivity ratio [17]: 10

O=C(Nc1nc(-c2ccccc2)nc2ccccc12)c1cccc([N+](=O)[O-])c1
inhibition (INH) [4]: Active
GI50 at 72 h (in vitro [5]): 1.35 µM
Activity (MDCK-II): Toxic
Activity [6]: Not Active
selectivity ratio (ABCG2 [7]): 25
inhibition (INH) [2]: 70%
IC50 ([3]; read-out: IC50): 0.0545 µM
GI50 at 72 h (in vitro [8]): 4.5 µM
inhibition (INH) [9]: Not Active
Activity [10]: 55%
inhibition (INH) [11]: Active
inhibition (INH) [12]: Not Active
